In general, IC50 refers to the point on the concentration scale where inhibition reaches its midpoint.

SMILES strings stand for the structures.

Consider one compound from paper PMC3288537 (ACS Chemical Biology, 2011).

Common to all, as to type: biochemical
The target of one assay is T1, TCPTP (Homo sapiens, UniProt P17706).
T1 sequence (P17706 1-415): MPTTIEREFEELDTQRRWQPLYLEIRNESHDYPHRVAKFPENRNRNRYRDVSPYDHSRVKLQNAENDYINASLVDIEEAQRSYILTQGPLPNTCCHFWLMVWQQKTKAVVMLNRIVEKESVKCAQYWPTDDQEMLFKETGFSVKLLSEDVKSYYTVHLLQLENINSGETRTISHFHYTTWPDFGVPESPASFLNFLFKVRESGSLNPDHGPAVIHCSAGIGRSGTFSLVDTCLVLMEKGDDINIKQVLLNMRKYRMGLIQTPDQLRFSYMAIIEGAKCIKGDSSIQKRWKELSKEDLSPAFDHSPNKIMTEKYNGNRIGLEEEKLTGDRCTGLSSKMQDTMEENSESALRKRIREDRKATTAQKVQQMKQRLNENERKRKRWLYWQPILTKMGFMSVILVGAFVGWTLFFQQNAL
Description: Dose-response OMFP phosphatase assay, TCPTP. Conditions: read-out: IC50 TCPTP; OMFP substrate. A digest of the protocol: (§1)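 Ten-point 2-fold dilution series of test compound prepared in DMSO. Fluorescence (ex 485/em 528 nm) read in kinetic mode over 10 min; progress-curve slopes taken as activity. IC50 by nonlinear regression (sigmoidal, variable slope).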

The next assay deals with SHP1 (Homo sapiens, UniProt P29350). Description: Dose-response OMFP phosphatase assay, SHP1. Conditions: read-out: IC50 SHP1; OMFP substrate. Summed up: as §1
Sequence of SHP1 (P29350 whole entry): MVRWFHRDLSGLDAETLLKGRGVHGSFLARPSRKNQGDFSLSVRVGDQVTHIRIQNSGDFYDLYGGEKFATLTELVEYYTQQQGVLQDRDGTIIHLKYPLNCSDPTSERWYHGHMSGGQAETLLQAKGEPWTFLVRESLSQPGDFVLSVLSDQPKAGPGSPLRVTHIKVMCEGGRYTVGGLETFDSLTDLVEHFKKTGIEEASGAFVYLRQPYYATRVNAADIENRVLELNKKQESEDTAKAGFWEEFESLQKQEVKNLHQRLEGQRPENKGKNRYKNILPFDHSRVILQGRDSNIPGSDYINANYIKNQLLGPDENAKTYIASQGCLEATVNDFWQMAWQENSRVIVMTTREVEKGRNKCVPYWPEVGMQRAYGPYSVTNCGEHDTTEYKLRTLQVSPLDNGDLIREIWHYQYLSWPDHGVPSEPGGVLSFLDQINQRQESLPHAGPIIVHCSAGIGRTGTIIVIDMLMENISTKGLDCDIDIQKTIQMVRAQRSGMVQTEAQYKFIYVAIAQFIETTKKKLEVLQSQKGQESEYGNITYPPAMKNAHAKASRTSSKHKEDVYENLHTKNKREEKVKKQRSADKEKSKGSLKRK
Another assay has as its target T2, HePTP H237A mutant (Homo sapiens, UniProt P35236, H258A).
T2 sequence (P35236 22-360 H258A limits assumed): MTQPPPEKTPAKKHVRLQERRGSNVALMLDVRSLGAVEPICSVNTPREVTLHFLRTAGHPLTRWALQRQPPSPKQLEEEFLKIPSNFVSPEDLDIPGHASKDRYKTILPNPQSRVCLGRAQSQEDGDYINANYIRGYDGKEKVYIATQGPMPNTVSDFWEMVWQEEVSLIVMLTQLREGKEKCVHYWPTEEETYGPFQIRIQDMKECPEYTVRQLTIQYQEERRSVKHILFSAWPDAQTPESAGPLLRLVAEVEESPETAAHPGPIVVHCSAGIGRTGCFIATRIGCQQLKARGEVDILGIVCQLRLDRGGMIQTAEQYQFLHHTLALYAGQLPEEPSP
Description: Dose-response OMFP phosphatase assay, HePTP H237A mutant. Conditions: read-out: IC50 HePTP H237A.

The target in another assay is VHR (Homo sapiens, UniProt P51452). Briefly: Dose-response OMFP phosphatase assay, VHR. The conditions noted are these: read-out: IC50 VHR; OMFP substrate.
Sequence of VHR (P51452 whole entry, species assumed): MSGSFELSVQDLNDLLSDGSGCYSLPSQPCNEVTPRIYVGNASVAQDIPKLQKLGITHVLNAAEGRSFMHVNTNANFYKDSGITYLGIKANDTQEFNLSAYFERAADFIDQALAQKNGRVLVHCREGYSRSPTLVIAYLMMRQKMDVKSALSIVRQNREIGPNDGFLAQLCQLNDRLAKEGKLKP
Assay [1] concerns the target T3, HePTP (Homo sapiens, UniProt P35236).
T3 sequence (P35236 1-360): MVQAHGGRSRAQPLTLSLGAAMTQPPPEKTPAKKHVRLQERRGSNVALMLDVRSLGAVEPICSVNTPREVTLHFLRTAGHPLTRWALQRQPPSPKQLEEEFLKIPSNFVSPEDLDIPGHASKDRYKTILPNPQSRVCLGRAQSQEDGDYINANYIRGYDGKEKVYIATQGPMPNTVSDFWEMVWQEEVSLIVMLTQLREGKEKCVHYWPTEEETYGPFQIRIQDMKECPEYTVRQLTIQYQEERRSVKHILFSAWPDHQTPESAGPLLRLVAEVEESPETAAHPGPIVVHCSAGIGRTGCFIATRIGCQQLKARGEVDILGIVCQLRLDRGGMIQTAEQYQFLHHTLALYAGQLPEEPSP
Briefly: Michaelis-Menten kinetic studies with OMFP. Conditions: various inhibitor and substrate concentrations. Summed up:
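Started by adding OMFP at 0–400 μM. Initial rates read by fluorescence (ex 485/em 528 nm), corrected with no-enzyme controls. Eadie-Hofstee plots drawn; competing models compared by AICc.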

Assay [2] concerns the target T3, HePTP. Description: Dose-response OMFP phosphatase assay, HePTP.
A further assay has as its target T4, STEP (Homo sapiens, UniProt P54829).
T4 sequence (P54829 1-565): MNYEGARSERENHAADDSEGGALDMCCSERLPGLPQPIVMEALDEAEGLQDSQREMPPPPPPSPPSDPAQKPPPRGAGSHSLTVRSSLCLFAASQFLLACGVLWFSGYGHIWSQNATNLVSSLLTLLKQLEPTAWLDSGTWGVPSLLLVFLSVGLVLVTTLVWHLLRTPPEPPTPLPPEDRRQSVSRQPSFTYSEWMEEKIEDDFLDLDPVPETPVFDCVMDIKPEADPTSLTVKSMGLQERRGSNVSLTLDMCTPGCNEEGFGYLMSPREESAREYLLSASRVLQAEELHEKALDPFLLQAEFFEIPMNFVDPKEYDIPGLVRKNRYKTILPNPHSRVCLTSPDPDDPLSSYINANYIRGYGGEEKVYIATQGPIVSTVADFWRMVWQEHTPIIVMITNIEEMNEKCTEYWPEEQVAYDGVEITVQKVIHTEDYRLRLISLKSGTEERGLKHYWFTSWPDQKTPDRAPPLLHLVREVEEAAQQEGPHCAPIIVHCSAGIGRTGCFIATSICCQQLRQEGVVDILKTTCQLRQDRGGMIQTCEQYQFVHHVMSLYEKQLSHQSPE
Briefly: Dose-response OMFP phosphatase assay, STEP. The conditions noted are these: read-out: IC50 STEP; OMFP substrate.

Regarding `O=C(O)c1ccccc1-c1ccc(/C=c2\sc3nc4cc(Br)cnc4n3c2=O)o1` [Compound 1], the IC50 stood at 1000 nM at TCPTP; 2500 nM at SHP1; 2800 nM at HePTP H237A mutant; 1900 nM at VHR; 210 nM at HePTP [2] (read-out: IC50 HePTP, OMFP substrate); 6300 nM on STEP. Further, at HePTP [1], the inhibition pattern result was “mixed inhibition pattern”. Besides, the “time-dependent inhibition of HePTP (progress curves)” value at HePTP [2] (progress curves linear over 98 min at different concentrations) is given as “no time-dependent inhibition”.
